In ChEMBL document CHEMBL1140638, “Kipukasins, nucleoside derivatives from Aspergillus versicolor” (2007) one finds Activity and zone of inhibition data, which are given here for 7 compounds.

Calls of active or inactive are those of the source. No cut-off for these calls is given here.

The test system of one assay is Fusarium verticillioides. The assay is described as follows: Antifungal activity against Fusarium verticillioides NRRL 25457 at 200 ug/disk. It counts as functional, organism-based.
The subject of a further assay is Staphylococcus aureus. In words: Antibacterial activity against Staphylococcus aureus ATCC 29213 at 100 ug/disk. It counts as functional. In a few lines: (§1)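 Disk diffusion assay with 100 μg of compound per disk. Strains used were Staphylococcus aureus ATCC 29213 and Bacillus subtilis ATCC 6051. The read-out was the diameter of the zone of inhibition in mm.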
The test system of another assay is Aspergillus flavus. The assay is described as follows: Antifungal activity against Aspergillus flavus NRRL 6541 at 200 ug/disk. It counts as functional, organism-based.
The test system of a further assay is Candida albicans. The assay is described as follows: Antifungal activity against Candida albicans ATCC 14053 at 200 ug/disk. The class given is functional, organism-based.
In another assay the test system is Bacillus subtilis. The assay is described as follows: Antibacterial activity against Bacillus subtilis at 100 ug/disk. It counts as functional. The method, boiled down:
as §1

`COc1cc(C)c(C(=O)O[C@H]2[C@@H](OC(C)=O)[C@H](n3ccc(=O)[nH]c3=O)O[C@@H]2CO)c(OC)c1`: the outcome in the assay on Fusarium verticillioides, with Aspergillus flavus and in the assay with Candida albicans was inactive. The zone of inhibition at 100 µg/disc in the assay on Staphylococcus aureus (read-out: IZ) is 18 mm.

For the compound `COc1cc(O)cc(C)c1C(=O)O[C@H]1[C@@H](OC(C)=O)[C@H](n2ccc(=O)n(C)c2=O)O[C@@H]1CO`, the outcome in the assay on Fusarium verticillioides, with Staphylococcus aureus, in the assay on Aspergillus flavus, in the assay on Candida albicans and in the assay with Bacillus subtilis was inactive.

Take `COc1cc(O)cc(C)c1C(=O)O[C@H]1[C@@H](OC(C)=O)[C@H](n2ccc(=O)[nH]c2=O)O[C@@H]1CO`: the outcome in the assay on Fusarium verticillioides, in the assay on Aspergillus flavus and with Candida albicans was inactive. Besides, the zone of inhibition at 100 µg/disc in the assay on Bacillus subtilis (read-out: IZ) is 12 mm.

As for `COc1cc(C)c(C(=O)O[C@H]2[C@@H](O)[C@H](n3ccc(=O)[nH]c3=O)O[C@@H]2CO)c(OC)c1`, the result in the assay on Fusarium verticillioides, in the assay with Staphylococcus aureus, in the assay with Aspergillus flavus, in the assay on Candida albicans and with Bacillus subtilis was inactive.

In the case of `COc1cc(C)c(C(=O)O[C@H]2[C@@H](OC(C)=O)[C@H](n3ccc(=O)[nH]c3=O)O[C@@H]2CO)c(O)c1`, the result in the assay on Fusarium verticillioides, in the assay with Staphylococcus aureus, with Aspergillus flavus, in the assay on Candida albicans and in the assay on Bacillus subtilis was inactive.

With `COc1cc(O)cc(C)c1C(=O)O[C@H]1[C@@H](O)[C@H](n2ccc(=O)n(C)c2=O)O[C@@H]1CO`, the result with Fusarium verticillioides, in the assay with Staphylococcus aureus, in the assay on Aspergillus flavus, in the assay with Candida albicans and with Bacillus subtilis was inactive.

Take `COc1cc(C)c(C(=O)O[C@@H]2[C@H](O)[C@@H](CO)O[C@H]2n2ccc(=O)[nH]c2=O)c(OC)c1`: the outcome with Fusarium verticillioides, in the assay on Staphylococcus aureus, with Aspergillus flavus, in the assay on Candida albicans and in the assay with Bacillus subtilis was inactive.
